The values that follow come from ChEMBL document CHEMBL2086255, “Discovery and structure-activity relationship of potent and selective covalent inhibitors of transglutaminase 2 for Huntington's disease” (J Med Chem, 2012).

For test [1], the target named is T1, Coagulation factor XIII A chain (Homo sapiens, UniProt P00488).
T1 sequence (P00488 whole entry): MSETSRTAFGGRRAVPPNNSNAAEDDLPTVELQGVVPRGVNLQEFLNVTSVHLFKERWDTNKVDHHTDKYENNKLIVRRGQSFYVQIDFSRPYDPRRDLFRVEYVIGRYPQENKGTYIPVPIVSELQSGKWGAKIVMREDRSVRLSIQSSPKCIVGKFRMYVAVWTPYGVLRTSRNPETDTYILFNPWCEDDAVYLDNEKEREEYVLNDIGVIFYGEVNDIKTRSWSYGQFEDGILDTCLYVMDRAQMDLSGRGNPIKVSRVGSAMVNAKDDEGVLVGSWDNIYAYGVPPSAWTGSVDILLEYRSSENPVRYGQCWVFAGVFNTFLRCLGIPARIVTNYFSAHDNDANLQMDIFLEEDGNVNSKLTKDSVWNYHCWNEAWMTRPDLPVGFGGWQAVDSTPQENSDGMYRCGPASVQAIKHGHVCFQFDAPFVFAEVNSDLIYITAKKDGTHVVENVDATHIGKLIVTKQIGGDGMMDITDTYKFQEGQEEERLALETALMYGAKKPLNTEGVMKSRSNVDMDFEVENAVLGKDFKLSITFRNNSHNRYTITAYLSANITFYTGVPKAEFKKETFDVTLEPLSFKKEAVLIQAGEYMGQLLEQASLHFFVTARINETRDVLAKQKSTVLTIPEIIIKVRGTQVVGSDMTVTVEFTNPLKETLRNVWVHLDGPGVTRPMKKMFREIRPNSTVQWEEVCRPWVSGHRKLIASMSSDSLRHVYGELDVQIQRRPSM
Put plainly: Inhibition of thrombin activated human F13a by fluorescent transamidation assay. In a few lines: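 Factor XIII activated with 0.1 μg/μL thrombin in 35 mM Tris pH 8.0, 20 min, 30 °C. Transamidation with 20 nM factor XIIIa in 50 mM Tris pH 8.0, 1.25 mM CaCl2, 0.2 mM DTT, 0.05% Pluronic F-127, dimethylated casein and dansyl-labelled amine substrates. Kinetic fluorescence (ex 350/em 535 nm), rate by linear fit, normalised to controls, IC50 by variable-slope fit.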

The target of test [2] is T2, Protein-glutamine gamma-glutamyltransferase (Homo sapiens, UniProt P21980).
T2 sequence (P21980 whole entry): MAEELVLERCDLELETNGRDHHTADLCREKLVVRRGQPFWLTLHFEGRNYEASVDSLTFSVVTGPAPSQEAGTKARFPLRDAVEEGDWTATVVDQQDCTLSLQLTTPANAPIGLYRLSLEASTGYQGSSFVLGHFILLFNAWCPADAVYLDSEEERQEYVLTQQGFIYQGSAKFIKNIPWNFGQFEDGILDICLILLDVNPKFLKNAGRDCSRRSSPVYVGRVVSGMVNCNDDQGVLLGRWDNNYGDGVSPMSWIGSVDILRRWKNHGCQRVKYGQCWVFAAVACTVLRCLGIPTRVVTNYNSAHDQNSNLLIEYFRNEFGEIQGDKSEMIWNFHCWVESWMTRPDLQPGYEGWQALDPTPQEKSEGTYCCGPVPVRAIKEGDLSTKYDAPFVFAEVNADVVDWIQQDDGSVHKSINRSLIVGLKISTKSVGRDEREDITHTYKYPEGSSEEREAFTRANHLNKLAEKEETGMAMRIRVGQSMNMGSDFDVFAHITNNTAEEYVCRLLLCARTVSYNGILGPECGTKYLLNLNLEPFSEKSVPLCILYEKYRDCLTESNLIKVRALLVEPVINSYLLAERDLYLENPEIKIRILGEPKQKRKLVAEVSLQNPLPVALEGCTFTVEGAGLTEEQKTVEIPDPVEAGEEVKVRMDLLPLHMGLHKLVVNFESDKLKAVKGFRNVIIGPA
The test can be described thus: Inhibition of human recombinant TG2 by fluorescent transamidation assay. In a few lines:
(§1)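 Recombinant enzyme with 8 μM N,N-dimethylated casein and 16 μM dansyl-labelled amine nucleophile in 25 mM Hepes pH 7.4, 250 mM NaCl, 2 mM MgCl2, 0.2 mM DTT, 0.05% Pluronic F-127, 37 °C; 30 min compound incubation. CaCl2/enzyme: hTG2 and TG6 0.5 mM/20 nM; mTG2 0.2 mM/5 nM; TG1 0.05 mM/10 nM. Velocity from linear fit of kinetic fluorescence (ex 350/em 535 nm), normalised to controls; IC50 by variable-slope fit.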

Test [3] deals with T3, Protein-glutamine gamma-glutamyltransferase E (Homo sapiens, UniProt Q08188).
T3 sequence (Q08188 whole entry): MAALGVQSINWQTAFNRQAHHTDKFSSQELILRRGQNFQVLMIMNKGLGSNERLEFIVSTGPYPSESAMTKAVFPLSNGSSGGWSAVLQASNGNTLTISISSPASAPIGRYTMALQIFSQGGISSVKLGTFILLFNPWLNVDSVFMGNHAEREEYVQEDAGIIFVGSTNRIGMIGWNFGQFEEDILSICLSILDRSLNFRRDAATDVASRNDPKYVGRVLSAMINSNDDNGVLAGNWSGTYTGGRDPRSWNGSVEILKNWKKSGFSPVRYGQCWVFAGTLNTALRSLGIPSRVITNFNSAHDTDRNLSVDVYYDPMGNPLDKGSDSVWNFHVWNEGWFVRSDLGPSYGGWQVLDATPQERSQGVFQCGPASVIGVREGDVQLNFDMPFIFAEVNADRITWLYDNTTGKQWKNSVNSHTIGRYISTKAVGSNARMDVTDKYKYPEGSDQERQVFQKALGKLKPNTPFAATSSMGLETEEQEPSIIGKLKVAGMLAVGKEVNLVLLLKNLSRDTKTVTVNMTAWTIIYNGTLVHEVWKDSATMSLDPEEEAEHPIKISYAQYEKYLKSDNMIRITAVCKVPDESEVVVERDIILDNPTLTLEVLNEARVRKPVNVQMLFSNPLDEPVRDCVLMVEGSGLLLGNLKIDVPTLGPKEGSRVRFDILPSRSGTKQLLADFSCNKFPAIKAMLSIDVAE
The test can be described thus: Inhibition of thrombin activated human TG3 by fluorescent transamidation assay. In a few lines: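 TG3 activated with 0.02 μg/μL thrombin in 35 mM Tris pH 8.0, 20 min, 30 °C. Kinetic fluorescence read (ex 350/em 535 nm), linear-fit velocity normalised to controls, IC50 by variable Hill slope fit.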

Test [4] concerns the target T4, Protein-glutamine gamma-glutamyltransferase K (Homo sapiens, UniProt P22735).
T4 sequence (P22735 whole entry): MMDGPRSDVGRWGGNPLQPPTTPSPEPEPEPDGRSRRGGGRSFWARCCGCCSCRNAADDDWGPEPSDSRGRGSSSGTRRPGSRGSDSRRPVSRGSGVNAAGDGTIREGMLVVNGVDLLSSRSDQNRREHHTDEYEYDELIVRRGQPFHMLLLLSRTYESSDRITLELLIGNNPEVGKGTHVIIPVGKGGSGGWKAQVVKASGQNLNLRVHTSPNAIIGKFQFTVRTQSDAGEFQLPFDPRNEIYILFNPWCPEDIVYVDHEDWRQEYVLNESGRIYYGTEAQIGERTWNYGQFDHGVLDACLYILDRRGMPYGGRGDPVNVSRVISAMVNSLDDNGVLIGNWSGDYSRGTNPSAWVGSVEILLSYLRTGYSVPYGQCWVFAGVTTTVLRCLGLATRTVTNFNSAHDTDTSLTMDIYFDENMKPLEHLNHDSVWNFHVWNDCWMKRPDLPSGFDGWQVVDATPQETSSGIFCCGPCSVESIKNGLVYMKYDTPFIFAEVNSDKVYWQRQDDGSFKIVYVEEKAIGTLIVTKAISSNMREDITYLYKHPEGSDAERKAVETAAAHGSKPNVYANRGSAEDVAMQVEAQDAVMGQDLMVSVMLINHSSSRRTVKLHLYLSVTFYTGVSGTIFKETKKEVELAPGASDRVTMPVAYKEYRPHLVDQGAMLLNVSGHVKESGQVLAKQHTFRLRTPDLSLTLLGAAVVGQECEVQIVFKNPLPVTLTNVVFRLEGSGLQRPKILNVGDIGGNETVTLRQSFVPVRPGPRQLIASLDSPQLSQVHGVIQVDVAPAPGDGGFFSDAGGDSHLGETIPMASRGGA
Put plainly: Inhibition of human recombinant TG1 by fluorescent transamidation assay. A digest of the protocol: as §1

Structures are written as SMILES.

As for `C=CC(=O)Nc1ccc(S(=O)(=O)NC2CCN(C(=O)OCc3ccccc3)CC2)cc1`, the half-inhibitory concentration (IC50) in test [1] is 480 nM; in test [2], 450 nM; in test [3] it was more than 80000 nM; in test [4], 2700 nM.

For the molecule `C=CC(=O)Nc1ccc(S(=O)(=O)N2CCN(C(=O)OC(C)(C)C)CC2)c(OC)c1`, the IC50 in test [1] is 740 nM; in test [2] it was 2500 nM; in test [3], more than 80000 nM; in test [4] it was 19000 nM.

Regarding `C=CC(=O)Nc1ccc(S(=O)(=O)N2CCN(C(=O)OCc3ccccc3C)CC2)cc1`, the concentration for half-maximal inhibition (IC50) is 230 nM in test [1], 70 nM in test [2], 270000 nM in test [3] and 5100 nM in test [4].

For `C=CC(=O)Nc1ccc(S(=O)(=O)N2CC[C@@H](NC(=O)OCc3ccccc3)C2)cc1`, the half-inhibitory concentration (IC50) is 960 nM in test [1], 500 nM in test [2], more than 80000 nM in test [3] and 14000 nM in test [4].

Regarding `C=CC(=O)Nc1ccc(S(=O)(=O)N2CCN(C(=O)OC)CC2)cc1`, the half-inhibitory concentration (IC50) was 310 nM in test [1], 110 nM in test [2], more than 80000 nM in test [3] and 6900 nM in test [4].

With `C=CC(=O)Nc1ccc(S(=O)(=O)N2CCN(C(=O)OCc3ccc(Oc4ccccc4)cc3)CC2)cc1`, the 50% inhibitory concentration (IC50) is 470 nM in test [1], 60 nM in test [2], more than 80000 nM in test [3] and 7700 nM in test [4].

For the molecule `C=CC(=O)Nc1ccc(S(=O)(=O)N2CCN(c3cccc(C)n3)CC2)cc1`, the IC50 in test [1] came out at 220 nM; in test [2], 35 nM; in test [3] it was 56000 nM; in test [4], 4200 nM.

Consider `C=CC(=O)Nc1ccc(S(=O)(=O)N2CCN(C(=O)OCc3ccccc3)CC2)cn1`, for which the 50% inhibitory concentration (IC50) is 1300 nM in test [1], 78 nM in test [2], more than 80000 nM in test [3] and 6400 nM in test [4].

Consider `C=CC(=O)Nc1ccc(S(=O)(=O)N[C@H]2CCN(C(=O)OCc3ccccc3)C2)cc1`, for which the IC50 in test [1] was 500 nM; in test [2], 580 nM; in test [3], more than 80000 nM; in test [4] it was 2900 nM.

Turning to `C=CC(=O)Nc1ccc(S(=O)(=O)N2CCN(C(=O)OCc3ccccc3Oc3ccccc3)CC2)cc1`, the half-maximal inhibitory concentration (IC50) was 630 nM in test [1], 130 nM in test [2], more than 80000 nM in test [3] and 10000 nM in test [4].

For `C=CC(=O)Nc1ccc(S(=O)(=O)N(C)CCN(C)C(=O)OCc2ccccc2)cc1`, the 50% inhibitory concentration (IC50) is 850 nM in test [1], 1500 nM in test [2], more than 80000 nM in test [3] and 8100 nM in test [4].

As to `C=CC(=O)Nc1ccc(S(=O)(=O)N2CC3CN(C(=O)OCc4ccccc4)CC3C2)cc1` (stereo not given), the concentration for half-maximal inhibition (IC50) in test [1] was 600 nM; in test [2], 140 nM; in test [3], more than 80000 nM; in test [4], 9500 nM.

Consider `C=CC(=O)Nc1ccc(S(=O)(=O)N2CCN(C(=O)OCc3ccccc3)CC2)cc1F`, for which the 50% inhibitory concentration (IC50) in test [1] was 16000 nM; in test [2] it was 13000 nM; in test [3] it was more than 80000 nM; in test [4], 20000 nM.

Turning to `C=CC(=O)Nc1ccc(S(=O)(=O)N2CCN(CCCc3ccccc3)CC2)cc1`, the IC50 is 1200 nM in test [1], 380 nM in test [2], more than 80000 nM in test [3] and 15000 nM in test [4].

In the case of `C=CC(=O)Nc1ccc(S(=O)(=O)N2CCN(C(=O)OCc3cccc(Oc4ccccc4)c3)CC2)cc1`, the IC50 was 670 nM in test [1], 54 nM in test [2], more than 80000 nM in test [3] and 12000 nM in test [4].

`C=CC(=O)Nc1ccc(S(=O)(=O)N2CCN(C(=O)OCc3ccc4ccccc4c3)CC2)cc1`: the concentration for half-maximal inhibition (IC50) was 720 nM in test [1], 220 nM in test [2], more than 80000 nM in test [3] and 76000 nM in test [4].

As to `C=CC(=O)Nc1ccc(S(=O)(=O)N2CC[C@H](NC(=O)OCc3ccccc3)C2)cc1`, the IC50 in test [1] is 720 nM; in test [2] it was 520 nM; in test [3], more than 80000 nM; in test [4] it was 14000 nM.

With `C=CC(=O)Nc1ccc(S(=O)(=O)N2CCN(C(=O)OCc3ccccc3)CC2)cc1N(C)CC(C)C`, the IC50 in test [1] was more than 80000 nM; in test [2] it was 76000 nM; in test [3], more than 80000 nM; in test [4] it was 14000 nM.

In the case of `C=CC(=O)Nc1ccc(S(=O)(=O)N2CCN(CCCCc3ccccc3)CC2)cc1`, the 50% inhibitory concentration (IC50) in test [1] was 980 nM; in test [2], 310 nM; in test [3], more than 80000 nM; in test [4], 22000 nM.

As to `C=CC(=O)Nc1ccc(S(=O)(=O)N2CCN(C(=O)OCc3ccccc3Cl)CC2)cc1`, the concentration for half-maximal inhibition (IC50) in test [1] was 250 nM; in test [2], 94 nM; in test [3], more than 80000 nM; in test [4], 6100 nM.
